PAFAH2 inh = PAFAH2 (human) inhibition; 340,000 tested, 0.99% active; Q99487; recombinant PAFAH2, FP-rhodamine activity probe, fluorescence polarization; inhibition, % at 3.39 µM;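 active = inhibition above the mean over all tested compounds plus 3 SD, cut at about 30% in these data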;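 note: inhibitors block probe labeling of enzyme so polarization drops; 0% = enzyme with DMSO and 100% = wells lacking PAFAH2 protein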
pPAFAH FP inh = inhibitors of human plasma PAF acetylhydrolase (pPAFAH); inhibition, % at 3.39 µM; recombinant pPAFAH, FP-rhodamine probe fluorescence polarization; 330,000 tested, 1.5% active;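 active = inhibition above the mean inhibition across the screen plus 3 SD, cut at about 25% in these data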;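 note: inhibitors block binding of the rhodamine activity-based probe so polarization drops; 0% = enzyme with DMSO and 100% = wells lacking pPAFAH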
PAFAH1B2 inh = inhibitors of human PAFAH1B2 | recombinant PAFAH1B2, FP-rhodamine activity probe, fluorescence polarization | inhibition, % at 3.39 µM | 340,000 tested, 1.2% active;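 active = inhibition above the mean of all tested compounds plus 3 SD, cut at about 24% in these data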;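 note: 0% = enzyme with DMSO and 100% = wells lacking PAFAH1B2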
Target sequence (P68402 whole entry, looked up): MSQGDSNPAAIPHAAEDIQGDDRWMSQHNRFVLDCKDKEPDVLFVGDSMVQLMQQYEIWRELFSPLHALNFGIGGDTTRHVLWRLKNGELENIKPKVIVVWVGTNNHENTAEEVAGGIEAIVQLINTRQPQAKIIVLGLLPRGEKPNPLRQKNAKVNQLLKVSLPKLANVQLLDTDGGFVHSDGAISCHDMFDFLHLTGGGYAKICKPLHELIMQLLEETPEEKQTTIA
ARFGAP1 inhibitor = rat ARFGAP1 inhibition; 360,000 tested, 0.26% active; inhibition, % at 16.5 µM; Q62848; Arfgap1-stimulated ARF1 GTP hydrolysis, GDP FP detection;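 active = inhibition above a per-plate limit, mean inhibition of low control wells plus 3 SD, cut at about 25% in these data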;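 note: 0% = DMSO wells with enzyme and 100% = wells lacking Arfgap1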
Target sequence (Q62848 1-136 limits assumed): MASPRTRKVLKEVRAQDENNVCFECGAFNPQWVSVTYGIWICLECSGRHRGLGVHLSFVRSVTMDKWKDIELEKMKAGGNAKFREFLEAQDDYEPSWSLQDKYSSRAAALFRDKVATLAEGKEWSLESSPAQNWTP
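System: truncated rat Arfgap1 GAP domain / Medium: HEPES-based buffer, pH 7.5 / Also added: N-terminally truncated human ARF1-GTP substrate / Incubation: enzyme reaction 120 min at 25 °C after 20 min preincubation / Measured by: FP of antibody-bound GDP Alexa 633 tracer, ex 620/em 688 nm / Replicates: singlicate, each compound tested once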
PAFAH1B3 FP inh = inhibitors of human PAFAH1B3 | recombinant PAFAH1B3, FP-rhodamine probe, fluorescence polarization | inhibition, % at 3.39 µM | 340,000 tested, 0.28% active | AID 492972;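 active = inhibition above the screen-wide average of all tested compounds plus 3 SD, cut at about 25% in these data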;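 note: 0% = enzyme with DMSO only and 100% = wells lacking PAFAH1B3 protein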
Target sequence (Q15102 whole entry, looked up): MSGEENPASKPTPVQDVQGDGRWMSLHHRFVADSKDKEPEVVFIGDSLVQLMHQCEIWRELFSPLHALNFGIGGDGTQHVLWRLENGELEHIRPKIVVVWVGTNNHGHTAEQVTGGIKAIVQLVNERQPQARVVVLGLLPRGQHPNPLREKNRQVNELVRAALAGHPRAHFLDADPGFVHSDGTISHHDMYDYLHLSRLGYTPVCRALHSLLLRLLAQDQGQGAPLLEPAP
ASAP1 GAP inh = inhibitors of human ASAP1 ArfGAP activity; Q9ULH1; ASAP1-stimulated ARF1 GTP hydrolysis, GDP FP detection; inhibition, % at 16.5 µM; 360,000 tested, 0.19% active; AID 624377; in the data active = inhibition above about 25%;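 note: 0% = vehicle with enzyme and substrate and 100% = no enzyme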
Starred values were filed as active, the others as inactive; . = no result given; ! = a repeat was not active. Shown are actives, neighbours in structure and some others; about 2.7% of the full set was active somewhere.

SMILES	PAFAH2 inh	pPAFAH FP inh	PAFAH1B2 inh	ARFGAP1 inhibitor	PAFAH1B3 FP inh	ASAP1 GAP inh
O=C(COC(=O)c1sc2ccccc2c1Cl)NCC1CCCCC1	15	27*	4	-2	0	4
Clc1ccc(COc2cccc(CNCc3ccncc3)c2)cc1	6	7	33*	-18	6	2
CC(C)C(NC(=O)c1c(F)cccc1F)C(=O)OCN1C(=O)c2ccccc2C1=O (stereo not drawn)	7	-3	2	7	8	-2
CSCCC(NC(=O)c1cccc(C)c1)C(=O)NCc1cccs1 (stereo not drawn)	3	3	3	1	7	2
COc1cc2c(cc1OC)CN(C(=O)CCNC(=O)c1ccc(Br)cc1)CC2	2	.	4	11	-2	-7
O=C(OCC(=O)N1CCc2ccccc21)c1cc(S(=O)(=O)N2CCOCC2)ccc1F	-2	.	1	5	-2	4
Cc1c(NC(=O)COC(=O)C23CC4CC(CC(Br)(C4)C2)C3)c(=O)n(-c2ccccc2)n1C	5	2	26*	-7	11	-10
COC[C@H](NS(=O)(=O)c1ccc(Br)cc1F)[C@@H](O)c1ccccc1	.	.	.	-7	.	3
O=S1(=O)CCSC[C@@H](CN2CCN(c3ccccc3)CC2)N1	.	.	.	1	.	-2
CN(C)C(=O)N1CCN(C(=O)[C@H]2O[C@@H](n3ccc(N)nc3=O)[C@H](O)[C@@H]2O)CC1	.	.	.	18	.	-4
COC(=O)[C@]12CCCCC=C1N(CCC1=CCCCC1)C(=O)[C@H](CC(=O)NCC13CC4CC(CC(C4)C1)C3)C2	.	.	.	7	.	8
COc1ccc(-n2nc(C)c3onc(C)c3c2=O)cc1	.	2	.	-6	.	-5
CCC(OC(=O)c1nsc(Cl)c1Cl)C(=O)NCc1cccs1 (stereo not drawn)	0	28*	0	7	-1	-11
COc1ccc(OC)c(NC(=O)CSc2nnc(CNC(=O)COc3ccc(Cl)cc3)o2)c1	-1	1	28*	-1	-2	6
O=C(N/N=C/c1cc([N+](=O)[O-])ccc1O)Nc1ccccc1	3	13	32*	-9	3	-6
CCCNC(=O)c1ccc2c(=O)c(O)c(-c3ccc(OC)cc3)[nH]c2c1	-16	13	2	.	14	.
Cc1ccc(S(=O)(=O)N2[C@@H](c3ccccc3)C(C(=O)O)=CC[C@H]2c2cccs2)cc1	3	3	25*	2	1	-19
O=C1NC(=O)/C(=C/c2ccc(-c3cc(C(=O)O)ccc3Cl)o2)S1	3	18	8	-18	19	10
O=c1cc(-c2ccccc2)nc2cc(-c3ccco3)[nH]n12	-7	27*	1	-5	3	-11
CC(=O)OCC1=C(C(=O)O)N2C(=O)C(NC(=O)c3ccc(COc4cccc(Cl)c4Cl)o3)C2SC1 (stereo not drawn)	12	30*	9	1	8	-6
O=C(O)c1ccc(N/N=C/c2ccc(-c3ccc(Br)cc3)o2)cc1	13	27*	10	-3	8	-15
COc1cccc(-c2coc3c(C)c4oc(=O)c(CCC(=O)O)c(C)c4cc23)c1	10	25*	6	-8	1	-9
O=C(CSc1nnc(CNC(=O)c2cccs2)o1)Nc1cccc(C(F)(F)F)c1	4	3	26*	10	4	-7
C#CCNc1cccc2c1S(=O)(=O)N[C@H](C)CO2	.	.	.	3	.	0
Cc1ccc(NS(=O)(=O)c2ccc(C(=O)N3CCN(c4ccccn4)CC3)cc2)cc1	-1	25*	6	1	0	9
SMILES	PAFAH2 inh	pPAFAH FP inh	PAFAH1B2 inh	ARFGAP1 inhibitor	PAFAH1B3 FP inh	ASAP1 GAP inh
CC(C)C[C@@H]1COc2cc(N3CCOCC3)ccc2S(=O)(=O)N1	.	.	.	6	.	0
O=C(N/N=C/c1cc([N+](=O)[O-])ccc1O)C12CC3CC(CC(C3)C1)C2	91*	6	42*	-10	7	2
O=Nc1ccc(Br)cn1	.	.	.	6	.	3
O=C(O)c1[nH]c2ccccc2c1C(c1c(F)cccc1Cl)c1c(C(=O)O)[nH]c2ccccc12	11	7	49*	-15	2	-11
O=[N+]([O-])c1cccc(N/N=C/c2cc([N+](=O)[O-])ccc2O)c1	39*	28*	-1	10	8	-8
CCOC(=O)C(N)CSC1CC(=O)N(c2ccc(C(=O)OC)cc2)C1=O (stereo not drawn)	0	3	0	5	7	-6
COc1ccc(NC(=O)c2cc(-c3ccc(F)cc3OC)n[nH]2)c(C)c1	.	.	.	-6	.	4
CC(=O)O[C@H]1C[C@@H](n2cnc3c(Cl)ncnc32)[C@@H]2OC(C)(C)O[C@@H]21	.	.	.	3	.	-4
CCCCNc1ccc2c(c1)OC[C@H](Cc1ccccc1)NS2(=O)=O	.	.	.	0	.	-3
COc1ccc(C(C)=NNc2ccc([N+](=O)[O-])cc2S(=O)(=O)Nc2ccccc2C(=O)O)c(OC)c1	12	31*	-5	9	-7	17
COc1ccc(S(=O)(=O)Oc2cccc(C(=S)N3CCOCC3)c2)cc1	1	-2	26*	6	1	7
C[C@@H]1CN([C@H](C)CO)C(=O)CCCn2nncc2CO[C@H]1CN(C)Cc1ccc(Cl)c(Cl)c1	.	.	.	13	.	8
O=C(NCCCN1CCCC1=O)c1cccc(S(=O)(=O)Nc2ccc(F)cc2)c1	1	34*	-1	-8	3	-10
CC(C)(C)S(=O)(=O)N1C[C@H]2CC(=O)C=C2[C@@H]1CCO	.	.	.	-1	.	-4
CC(NC(=O)C=Cc1ccco1)C(=O)NC(Cc1ccccc1)C(N)=O (stereo not drawn)	.	.	.	9	.	1
COCCCNC1=C(Cl)C(=O)c2ccccc2C1=O	0	2	6	1	9	3
O=C(CCN1C(=O)/C(=C/c2ccccc2Cl)SC1=S)NNC(=O)c1ccccc1O	15	30*	5	2	23	1
COc1cccc(C(NC(C)=O)c2nc(-c3cccc(F)c3)cs2)c1 (stereo not drawn)	.	.	.	10	.	6
Cc1c(Cl)cnc(NC(=O)COC(=O)CCC(=O)c2cccs2)c1Cl	0	.	3	0	-2	0
COc1ccc(CNC(=O)COc2ccc(S(=O)(=O)N3CCOCC3)cc2)cc1	2	7	3	9	2	-1

Screening results as filed in PubChem BioAssay.
